Calls of active or inactive are those of the source. The calls are words filed in the database; no cut-off is given here.
system: not listed separately; test: Reduction of plasma membrane expression of BCRP expressing reporter gene GFP in BCRP-MDCK2 cells at 0.5 to 1.8 uM after 72 hrs by fluorescence assay relative to control; format: functional, cell-based; design: scale not given: the % may be the effect or the level left; settings: Canis lupus familiaris, MDCK-II
Outline: (§1)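 MDCK II cells transfected with human wild-type BCRP cDNA C-terminally fused to GFP. Seeded at 100,000 cells/well and treated 4 h later at final 0.5, 1.0 and 1.8 µM for 72 h at 37 °C. Surface BCRP measured by 5D3 antibody binding (FL2, 585 nm) and total BCRP by GFP (FL1, 520 nm) on a flow cytometer, gated on scatter. Geometric means normalized to untreated cells as 100%.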

| Compound | Activity |
| --- | --- |
| O=[N+]([O-])c1cccc(Nc2nc(-c3ccccc3)nc3ccccc23)c1 | inactive |
| COc1cc2ncnc(Nc3ccc(F)c(Cl)c3)c2cc1OCCCN1CCOCC1 [GEFITINIB] | Active |
| COc1cc2ncnc(Nc3cccc([N+](=O)[O-])c3)c2cc1OC | 60% |
| O=[N+]([O-])c1cccc(Nc2ncnc3ccccc23)c1 | inactive |
| COc1ccc(-c2nc(Nc3cccc([N+](=O)[O-])c3)c3ccccc3n2)cc1OC | 75% |

system: BCRP; test: Therapeutic index, ratio of GI50 for MDCK cells to IC50 for human BCRP expressed in MDCK2 cells; settings: dog

| Compound | selectivity ratio |
| --- | --- |
| COc1cc2ncnc(Nc3cccc([N+](=O)[O-])c3)c2cc1OC | 1.85 |
| O=[N+]([O-])c1cccc(Nc2ncnc3ccccc23)c1 | 16 |

same assay, conditions: dog, mdck2

| Compound | selectivity ratio |
| --- | --- |
| Oc1cccc(Nc2nc(-c3ccccc3)nc3ccccc23)c1 | 340 |
| COc1ccc(-c2nc(Nc3cccc(O)c3)c3ccccc3n2)cc1OC | 33 |

molecular target: T1, Broad substrate specificity ATP-binding cassette transporter ABCG2 (Homo sapiens, UniProt Q9UNQ0); test: Reversal of human BCRP-mediated multidrug resistant in MDCK2 cells assessed as increase of Hoechst 33342-induced cytotoxicity at 1 to 5 uM after 72 hrs by MTT assay; format: cell-based; settings: mdck-ii
T1 sequence (Q9UNQ0 whole entry): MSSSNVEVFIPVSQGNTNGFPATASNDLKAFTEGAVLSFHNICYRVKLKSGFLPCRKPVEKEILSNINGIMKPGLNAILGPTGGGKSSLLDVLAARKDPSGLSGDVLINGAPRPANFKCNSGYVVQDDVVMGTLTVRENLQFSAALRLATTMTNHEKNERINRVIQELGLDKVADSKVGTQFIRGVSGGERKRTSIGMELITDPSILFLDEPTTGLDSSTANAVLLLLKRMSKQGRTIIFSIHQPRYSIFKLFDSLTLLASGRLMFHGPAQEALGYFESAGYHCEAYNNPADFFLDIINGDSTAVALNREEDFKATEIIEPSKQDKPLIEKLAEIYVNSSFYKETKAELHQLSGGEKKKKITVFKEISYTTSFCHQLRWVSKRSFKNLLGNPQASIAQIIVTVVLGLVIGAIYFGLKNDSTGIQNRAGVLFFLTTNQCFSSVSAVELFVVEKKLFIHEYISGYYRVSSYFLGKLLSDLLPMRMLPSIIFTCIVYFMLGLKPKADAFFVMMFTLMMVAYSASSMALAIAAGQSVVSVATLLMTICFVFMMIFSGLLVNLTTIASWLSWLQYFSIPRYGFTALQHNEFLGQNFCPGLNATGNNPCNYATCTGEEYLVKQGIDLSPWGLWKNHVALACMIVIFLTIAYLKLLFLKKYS
Outline: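 MDR reversal by MTT assay in MDCK BCRP cells with compounds at final 1 µM and 5 µM. Dose–response curves to Hoechst 33342 were compared with and without inhibitor and against sensitive MDCK cells. Conditions as for the MTT cytotoxicity assay: 2500 cells/well, 72 h, absorbance at 544/710 nm.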

| Compound | Activity |
| --- | --- |
| Oc1cccc(Nc2nc(-c3ccccc3)nc3ccccc23)c1 | Active |

molecular target: T1, Broad substrate specificity ATP-binding cassette transporter ABCG2; test: Inhibition of human BCRP expressed in MDCK2 cells assessed as pheophorbide A accumulation treated 30 mins before pheophorbide A addition measured up to 120 mins by flow cytometry; format: cell-based, MDCK-II; settings: not given

| Compound | IC50 |
| --- | --- |
| COc1cc2ncnc(Nc3ccc([N+](=O)[O-])cc3)c2cc1OC | 2.46 µM |
| COc1ccc(-c2nc(Nc3ccccc3[N+](=O)[O-])c3ccccc3n2)cc1OC | 1.55 µM |
| COc1cc2ncnc(Nc3cccc(Br)c3)c2cc1OC | 2.32 µM |
| COc1cc2ncnc(Nc3cccc(C(F)(F)F)c3)c2cc1OC | 1.98 µM |
| COc1cc2nc(Nc3cccc(C(F)(F)F)c3)nc(Nc3cccc(C(F)(F)F)c3)c2cc1OC | 0.61 µM |
| COc1cc2ncnc(Nc3cccc([N+](=O)[O-])c3)c2cc1OC | 0.91 µM |
| O=[N+]([O-])c1cccc(Nc2ncnc3ccccc23)c1 | 0.89 µM |

More lines, now with the values ahead:

| IC50 | Compound |
| --- | --- |
| 0.68 µM | COc1ccc(-c2nc(Nc3ccc(O)cc3)c3ccccc3n2)cc1OC |
| 0.32 µM | COc1cc2nc(Nc3cccc([N+](=O)[O-])c3)nc(Nc3cccc([N+](=O)[O-])c3)c2cc1OC |
| 0.47 µM | COc1cc2nc(Nc3cccc(C#N)c3)nc(Nc3cccc(C#N)c3)c2cc1OC |
| 0.11 µM | COc1ccc(-c2nc(Nc3cccc(O)c3)c3ccccc3n2)cc1OC |

system: MDCK-II; test: Increase of plasma membrane expression of BCRP expressing reporter gene GFP in BCRP-MDCK2 cells at 0.5 to 1.8 uM after 72 hrs by fluorescence assay; format: functional, cell-based; settings: Canis lupus familiaris, in the assay text read “total expression” for “plasma membrane expression”; outline: as §1

| Compound | Activity |
| --- | --- |
| O=[N+]([O-])c1cccc(Nc2nc(-c3ccccc3)nc3ccccc23)c1 | Active |
| COc1cc2ncnc(Nc3ccc(F)c(Cl)c3)c2cc1OCCCN1CCOCC1 [GEFITINIB] | Active |
| COc1cc2ncnc(Nc3cccc([N+](=O)[O-])c3)c2cc1OC | inactive |
| O=[N+]([O-])c1cccc(Nc2ncnc3ccccc23)c1 | Active |
| COc1ccc(-c2nc(Nc3cccc([N+](=O)[O-])c3)c3ccccc3n2)cc1OC | Active |

molecular target: T2, ATP-dependent translocase ABCB1 (Homo sapiens, UniProt P08183); test: Inhibition of MDR1 in human doxorubicin-resistant A2780adr cells assessed as Calcein AM accumulation treated 30 mins before Calcein AM addition measured up to 90 mins by fluorescence assay; format: cell-based, A2780 ADR; settings: not given
T2 sequence (P08183 whole entry): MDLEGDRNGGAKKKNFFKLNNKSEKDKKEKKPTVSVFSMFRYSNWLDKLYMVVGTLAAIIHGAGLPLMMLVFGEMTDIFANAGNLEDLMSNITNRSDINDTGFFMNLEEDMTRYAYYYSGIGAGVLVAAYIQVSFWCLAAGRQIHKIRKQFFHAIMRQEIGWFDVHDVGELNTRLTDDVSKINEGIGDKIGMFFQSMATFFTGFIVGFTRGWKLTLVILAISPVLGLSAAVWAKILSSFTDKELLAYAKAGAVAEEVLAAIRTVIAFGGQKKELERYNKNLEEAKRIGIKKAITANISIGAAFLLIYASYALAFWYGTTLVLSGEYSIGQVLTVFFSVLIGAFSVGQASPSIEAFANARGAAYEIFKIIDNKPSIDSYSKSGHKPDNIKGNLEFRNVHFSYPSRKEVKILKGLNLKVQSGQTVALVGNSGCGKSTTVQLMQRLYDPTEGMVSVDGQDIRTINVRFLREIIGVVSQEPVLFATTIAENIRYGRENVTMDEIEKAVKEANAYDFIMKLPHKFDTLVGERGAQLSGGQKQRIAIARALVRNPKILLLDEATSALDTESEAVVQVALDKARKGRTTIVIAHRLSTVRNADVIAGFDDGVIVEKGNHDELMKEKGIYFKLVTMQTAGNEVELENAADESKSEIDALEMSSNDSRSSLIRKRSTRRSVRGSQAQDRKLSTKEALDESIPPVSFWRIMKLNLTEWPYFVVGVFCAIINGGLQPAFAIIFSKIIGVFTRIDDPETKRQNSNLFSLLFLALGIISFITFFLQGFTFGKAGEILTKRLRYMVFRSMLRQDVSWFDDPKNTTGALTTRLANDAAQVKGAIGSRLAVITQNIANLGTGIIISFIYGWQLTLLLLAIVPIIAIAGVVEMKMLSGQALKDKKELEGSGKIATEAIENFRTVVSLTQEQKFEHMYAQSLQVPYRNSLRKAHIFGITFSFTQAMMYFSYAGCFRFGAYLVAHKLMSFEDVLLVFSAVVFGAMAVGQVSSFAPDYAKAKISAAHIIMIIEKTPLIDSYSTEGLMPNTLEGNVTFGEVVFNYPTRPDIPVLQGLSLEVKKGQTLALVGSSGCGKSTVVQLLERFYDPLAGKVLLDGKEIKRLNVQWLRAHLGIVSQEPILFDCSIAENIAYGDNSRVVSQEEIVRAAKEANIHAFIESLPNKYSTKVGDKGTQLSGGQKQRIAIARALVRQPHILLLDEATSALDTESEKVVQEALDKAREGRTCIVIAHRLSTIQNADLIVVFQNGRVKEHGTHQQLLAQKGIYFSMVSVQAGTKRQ

| IC50 | Compound |
| --- | --- |
| 18.2 µM | COc1ccc(-c2nc(Nc3cccc(O)c3)c3ccccc3n2)cc1OC |
| 9.56 µM | COc1ccc(-c2nc(Nc3cccc([N+](=O)[O-])c3)c3ccccc3n2)cc1OC |

molecular target: MRP1 (Homo sapiens, UniProt P33527); test: (§2) Inhibition of MRP1 in human 2008 cells assessed as Calcein AM accumulation at 10 uM treated 30 mins before Calcein AM addition measured up to 90 mins by fluorescence assay relative to control; format: cell-based; settings: human, 2008 cells, probe Calcein AM
Sequence (P33527 whole entry): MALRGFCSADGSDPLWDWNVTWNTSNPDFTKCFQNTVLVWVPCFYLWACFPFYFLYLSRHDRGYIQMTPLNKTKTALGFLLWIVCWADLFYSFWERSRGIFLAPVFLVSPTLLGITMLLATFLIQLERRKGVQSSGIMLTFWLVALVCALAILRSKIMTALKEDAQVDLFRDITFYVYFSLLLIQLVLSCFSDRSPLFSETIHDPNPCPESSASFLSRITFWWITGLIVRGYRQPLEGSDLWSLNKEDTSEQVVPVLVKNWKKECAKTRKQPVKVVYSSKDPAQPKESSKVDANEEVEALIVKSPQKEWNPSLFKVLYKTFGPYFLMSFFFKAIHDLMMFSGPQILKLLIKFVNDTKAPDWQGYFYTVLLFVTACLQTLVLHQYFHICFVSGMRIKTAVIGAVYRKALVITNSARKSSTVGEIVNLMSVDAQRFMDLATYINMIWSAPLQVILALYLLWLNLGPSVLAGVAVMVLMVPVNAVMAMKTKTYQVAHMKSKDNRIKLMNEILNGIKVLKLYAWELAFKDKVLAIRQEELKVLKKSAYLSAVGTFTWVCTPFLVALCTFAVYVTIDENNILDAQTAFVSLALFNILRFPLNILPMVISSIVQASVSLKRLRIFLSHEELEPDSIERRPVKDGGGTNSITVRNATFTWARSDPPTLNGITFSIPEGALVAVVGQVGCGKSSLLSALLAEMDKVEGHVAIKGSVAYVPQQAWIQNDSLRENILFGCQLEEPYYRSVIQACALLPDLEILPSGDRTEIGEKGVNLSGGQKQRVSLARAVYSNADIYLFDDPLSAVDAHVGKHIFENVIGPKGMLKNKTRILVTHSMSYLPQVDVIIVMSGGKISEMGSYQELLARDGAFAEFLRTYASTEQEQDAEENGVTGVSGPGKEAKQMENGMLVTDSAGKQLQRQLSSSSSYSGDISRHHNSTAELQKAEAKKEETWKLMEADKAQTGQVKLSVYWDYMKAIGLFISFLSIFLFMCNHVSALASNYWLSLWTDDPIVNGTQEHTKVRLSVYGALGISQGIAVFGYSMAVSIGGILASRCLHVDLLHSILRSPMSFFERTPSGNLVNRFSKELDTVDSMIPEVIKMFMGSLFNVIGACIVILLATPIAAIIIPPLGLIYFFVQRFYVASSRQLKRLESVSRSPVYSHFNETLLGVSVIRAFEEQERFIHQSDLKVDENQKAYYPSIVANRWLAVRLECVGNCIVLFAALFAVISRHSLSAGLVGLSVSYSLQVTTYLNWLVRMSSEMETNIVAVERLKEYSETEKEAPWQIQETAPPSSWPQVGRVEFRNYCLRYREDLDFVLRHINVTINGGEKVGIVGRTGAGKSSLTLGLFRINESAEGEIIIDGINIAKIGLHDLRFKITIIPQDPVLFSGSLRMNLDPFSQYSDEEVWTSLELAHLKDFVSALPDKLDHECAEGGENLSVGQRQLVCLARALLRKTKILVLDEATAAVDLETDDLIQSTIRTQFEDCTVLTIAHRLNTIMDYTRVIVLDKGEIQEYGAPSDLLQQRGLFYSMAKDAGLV

| Compound | inhibition at 90 min, 10 µM |
| --- | --- |
| COc1ccc(-c2nc(Nc3ccccc3[N+](=O)[O-])c3ccccc3n2)cc1OC | > 50% |
| COc1ccc(-c2nc(Nc3cccc([N+](=O)[O-])c3)c3ccccc3n2)cc1OC | > 50% |

Second part, the molecule after the results:

| inhibition at 90 min, 10 µM | Compound |
| --- | --- |
| > 50% | COc1ccc(-c2nc(Nc3ccc(O)cc3)c3ccccc3n2)cc1OC |
| > 50% | COc1ccc(-c2nc(Nc3cccc(O)c3)c3ccccc3n2)cc1OC |

molecular target: Multidrug resistance-associated protein 1 (Homo sapiens, UniProt P33527); test: as §2; format: cell-based; settings: human, 2008, 10 µM
Sequence (P33527 whole entry): as above

| inhibition (INH) | Compound |
| --- | --- |
| Not Active | O=[N+]([O-])c1cccc(Nc2nc(-c3ccccc3)nc3ccccc23)c1 |
| Not Active | Oc1cccc(Nc2nc(-c3ccccc3)nc3ccccc23)c1 |

molecular target: MDR1 (Homo sapiens, UniProt P08183); test: (§3) Inhibition of MDR1 in human doxorubicin-resistant A2780adr cells assessed as Calcein AM accumulation at 10 uM treated 30 mins before Calcein AM addition measured up to 90 mins by fluorescence assay relative to control; format: cell-based, A2780 ADR; settings: doxorubicin-resistant A2780adr cells, probe Calcein AM
Sequence (P08183 whole entry): as the sequence (P08183 whole entry) above

| Compound | inhibition at 90 min, 10 µM |
| --- | --- |
| COc1ccc(-c2nc(Nc3ccccc3[N+](=O)[O-])c3ccccc3n2)cc1OC | > 50% |
| COc1ccc(-c2nc(Nc3cccc([N+](=O)[O-])c3)c3ccccc3n2)cc1OC | > 50% |

Further lines, results first:

| inhibition at 90 min, 10 µM | Compound |
| --- | --- |
| > 50% | COc1ccc(-c2nc(Nc3ccc(O)cc3)c3ccccc3n2)cc1OC |
| > 50% | COc1ccc(-c2nc(Nc3cccc(O)c3)c3ccccc3n2)cc1OC |

molecular target: T2, ATP-dependent translocase ABCB1; test: as §3; format: cell-based, A2780 ADR; settings: a2780 adr, 10 µM

| inhibition (INH) | Compound |
| --- | --- |
| Not Active | O=[N+]([O-])c1cccc(Nc2nc(-c3ccccc3)nc3ccccc23)c1 |
| Not Active | Oc1cccc(Nc2nc(-c3ccccc3)nc3ccccc23)c1 |

molecular target: T1, Broad substrate specificity ATP-binding cassette transporter ABCG2; test: Inhibition of human BCRP expressed in MDCK2 cells assessed as Hoechst 33342 accumulation treated 30 mins before Hoechst 33342 addition measured up to 120 mins by fluorescence assay; format: cell-based, MDCK-II; settings: not given

| Compound | IC50 |
| --- | --- |
| COc1cc2ncnc(Nc3ccc([N+](=O)[O-])cc3)c2cc1OC | 2.92 µM |
| COc1ccc(-c2nc(Nc3ccccc3[N+](=O)[O-])c3ccccc3n2)cc1OC | 0.64 µM |
| COc1cc2ncnc(Nc3cccc(Br)c3)c2cc1OC | 1.73 µM |
| COc1cc2ncnc(Nc3cccc(C(F)(F)F)c3)c2cc1OC | 2.4 µM |
| COc1cc2nc(Nc3cccc(C(F)(F)F)c3)nc(Nc3cccc(C(F)(F)F)c3)c2cc1OC | 0.8 µM |
| COc1cc2ncnc(Nc3cccc([N+](=O)[O-])c3)c2cc1OC | 0.81 µM |
| O=[N+]([O-])c1cccc(Nc2ncnc3ccccc23)c1 | 1.13 µM |

More lines, now with the values ahead:

| IC50 | Compound |
| --- | --- |
| 0.47 µM | COc1ccc(-c2nc(Nc3ccc(O)cc3)c3ccccc3n2)cc1OC |
| 0.33 µM | COc1cc2nc(Nc3cccc([N+](=O)[O-])c3)nc(Nc3cccc([N+](=O)[O-])c3)c2cc1OC |
| 0.48 µM | COc1cc2nc(Nc3cccc(C#N)c3)nc(Nc3cccc(C#N)c3)c2cc1OC |
| 0.15 µM | Oc1cccc(Nc2nc(-c3ccccc3)nc3ccccc23)c1 |
| 0.14 µM | COc1ccc(-c2nc(Nc3cccc(O)c3)c3ccccc3n2)cc1OC |

system: not listed separately; test: Cytotoxicity against MDCK cells after 72 hrs by MTT assay; format: cell-based, Canis lupus familiaris; settings: dog
Outline: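 MTT assay in MDCK BCRP and parental MDCK cells: 2500 cells/well, 6 h attachment at 37 °C, 5% CO₂, compounds up to 100 µM for 72 h. MTT (5 mg/ml solution) added for 1 h, then lysis in DMSO. Absorbance read at 544 nm with 710 nm background correction. Controls were 10% DMSO medium and PBS only. GI₅₀ derived.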

| Compound | GI50 at 72 h |
| --- | --- |
| O=[N+]([O-])c1cccc(Nc2nc(-c3ccccc3)nc3ccccc23)c1 | 67.8 µM |
| COc1cc2ncnc(Nc3ccc(F)c(Cl)c3)c2cc1OCCCN1CCOCC1 [GEFITINIB] | 1.45 µM |
| Oc1cccc(Nc2nc(-c3ccccc3)nc3ccccc23)c1 | 51.1 µM |
| COc1cc2ncnc(Nc3cccc([N+](=O)[O-])c3)c2cc1OC | 1.5 µM |
| COc1ccc(-c2nc(Nc3cccc(O)c3)c3ccccc3n2)cc1OC | 4.61 µM |
| O=[N+]([O-])c1cccc(Nc2ncnc3ccccc23)c1 | 18.3 µM |
| COc1ccc(-c2nc(Nc3cccc([N+](=O)[O-])c3)c3ccccc3n2)cc1OC | 20.8 µM |

Source: ChEMBL document CHEMBL3091323, “Investigation of quinazolines as inhibitors of breast cancer resistance protein (ABCG2)” (Bioorg Med Chem, 2013)
